The source made the active and inactive calls. The rule behind the calls is not given here.
Tests used:
Rattus norvegicus [1] = experiment: Antidiabetic activity in streptozotocin/nicotinamide-induced Wistar rat model of diabetes assessed as plasma glucose reduction at 50 mg/kg, ig measured at 1 to 7 hrs post dose by glucometric analysis; assay type: functional, organism-based
[2] = Antioxidant activity assessed as DPPH radical scavenging activity incubated for 20 mins; assay type: physicochemical
Outline: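 DPPH (100 μM in ethanol) was mixed with sample at different concentrations and incubated 20 min at room temperature in the dark, then A517 was read. % scavenging was calculated against a water control. IC was reported as mean ± SEM, n = 3.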

[3] = Antioxidant activity assessed as DPPH radical scavenging activity at 10 uM incubated for 20 mins; assay type: physicochemical
[4] = Antioxidant activity assessed as DPPH radical scavenging activity at 100 uM incubated for 20 mins; assay type: physicochemical
[5] = Antioxidant activity assessed as DPPH radical scavenging activity at 1 uM incubated for 20 mins; assay type: physicochemical
Rattus norvegicus [6] = experiment: Antidiabetic activity in streptozotocin/nicotinamide-induced Wistar rat model of diabetes assessed as plasma glucose variation at 50 mg/kg, ig measured at 5 hrs post dose by glucometric analysis (reference value: -2 +/- 6%); assay type: functional
Rattus norvegicus [7] = experiment: Antidiabetic activity in streptozotocin/nicotinamide-induced Wistar rat model of diabetes assessed as plasma glucose variation at 50 mg/kg, ig measured at 1 hr post dose by glucometric analysis (reference value: 17 +/- 8%); assay type: functional
Rattus norvegicus [8] = experiment: Antidiabetic activity in streptozotocin/nicotinamide-induced Wistar rat model of diabetes assessed as plasma glucose variation at 50 mg/kg, ig measured at 3 hrs post dose by glucometric analysis (reference value: -13 +/- 10%); assay type: functional
Rattus norvegicus [9] = experiment: Antidiabetic activity in streptozotocin/nicotinamide-induced Wistar rat model of diabetes assessed as plasma glucose variation at 50 mg/kg, ig measured at 7 hrs post dose by glucometric analysis (reference value: -5 +/- 8%); assay type: functional

COc1cc(/C=N/NC(=O)c2nn(-c3ccc(Cl)c(Cl)c3)c(-c3ccc(Cl)cc3)c2C)ccc1O
Activity (Rattus norvegicus [1]): Active

Cc1c(C)c2c(c(C)c1O)CC[C@@](C)(CCC[C@H](C)CCC[C@H](C)CCCC(C)C)O2 [ALPHA-TOCOPHEROL]
IC50 [2]: 10.9 µM

COc1cc(/C=C/C(=O)O)ccc1O [FERULATE]
IC50 [2]: 47.7 µM
Activity [3]: 14.52%
Activity [4]: 78.73%
Activity [5]: 3.06%

COc1ccc(Cl)cc1C(=O)NCCc1ccc(S(=O)(=O)NC(=O)NC2CCCCC2)cc1 [GLYBURIDE]
Activity (Rattus norvegicus [6]): -31%
Activity (Rattus norvegicus [7]): -4%
Activity (Rattus norvegicus [8]): -31%
Activity (Rattus norvegicus [9]): -31%

O=c1c(O)c(-c2ccc(O)c(O)c2)oc2cc(O)cc(O)c12 [QUERCETIN]
IC50 [2]: 31.7 µM

Cc1c(C(=O)NN2CCCCC2)nn(-c2ccc(Cl)cc2Cl)c1-c1ccc(Cl)cc1 [RIMONABANT]
Activity (Rattus norvegicus [6]): -30%
Activity (Rattus norvegicus [7]): -30%
Activity (Rattus norvegicus [8]): -21%
Activity (Rattus norvegicus [9]): -39%

COc1cc(/C=C/C(=O)O)cc(OC)c1O [SINAPINATE]
IC50 [2]: 35.8 µM
Activity [3]: 23.29%
Activity [4]: 90.61%
Activity [5]: 2.65%

— ChEMBL document CHEMBL3784970, “Synthesis and molecular docking of N'-arylidene-5-(4-chlorophenyl)-1-(3,4-dichlorophenyl)-4-methyl-1H-pyrazole-3-carbohydrazides as novel hypoglycemic and antioxidant dual agents” (Bioorg Med Chem, 2016)
